This is an account of results in ChEMBL document CHEMBL1123026, “Preparation and antiarthritic and analgesic activity of 4,5-diaryl-2-(substituted thio)-1H-imidazoles and their sulfoxides and sulfones” (1985).

Bounds are passed on as bounds.

Holding throughout (type): functional
For assay [1], the system named is Mus musculus. The assay is described as follows: Effective dose by mouse phenyl-p-benzoquinone writhing (PQW)assay after peroral administration; activity value ranges from (4.9-8.7). The following applies: po. Put shortly:
(§1)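 Fasted (17-21 h) female white mice, 5-20 per double-blind test, dosed orally with compound suspended in 1% methylcellulose. 0.20 mL aqueous 0.01% phenyl-p-benzoquinone given i.p. 6 min before a 10-min observation for stretching/writhing. ED50 (dose protecting 50% of mice) calculated by the moving-average method.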
For orientation: Writhing tests count abdominal constrictions after an irritant is injected.

For assay [2], the system named is Rattus norvegicus. Kind of assay: Effective dose determined against rat adjuvant arthritis after peroral administration. Particulars: po. The method in brief:
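Male Lewis rats (130-150 g) given 0.1 mL Mycobacterium butyricum adjuvant (5 mg/mL in mineral oil) s.c. into the right hind paw; arthritis developed for 2 weeks. Groups of 10 matched for severity were dosed orally by gavage in PVA-acacia vehicle (10 mL/kg) for 7 days. Uninjected left paw volume was measured the day after the last dose. Percent decrease was calculated vs arthritic and nonarthritic controls. ED50 was read from a visually fitted semilog dose-response line.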

For assay [3], the system named is Mus musculus. The assay is described as follows: Effective dose determined by mouse phenyl-p-benzoquinone writhing (PQW) assay after peroral administration. Particulars: po. The method in brief:
as §1

For assay [4], the system named is Rattus norvegicus. Kind of assay: Decrease in paw volume was evaluated at dose 50 mg/kg. Put shortly: (§2)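 Male Lewis rats (130-150 g) got 0.1 mL adjuvant (heat-killed Mycobacterium butyricum, 5 mg/mL in mineral oil) subplantar in the right hind paw and were left 2 weeks. Groups of 10 matched for severity were dosed orally by gavage (PVA-acacia vehicle, 10 mL/kg) for 7 days. Uninjected left hind paw volume was read the next day. % decrease = (arthritic control − treated)/(arthritic − nonarthritic control) × 100; Student's t-test.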

Assay [5] deals with Mus musculus. The assay is described as follows: Effective dose by mouse phenyl-p-benzoquinone writhing (PQW)assay after peroral administration; activity value ranges from (15.9-183). Particulars: po. The method in brief: as §1
The subject of assay [6] is Mus musculus. The assay is described as follows: Effective dose by mouse phenyl-p-benzoquinone writhing (PQW)assay after peroral administration; 15.5-103. The following applies: po.
Assay [7] has as its system Mus musculus. Kind of assay: Effective dose by mouse phenyl-p-benzoquinone writhing (PQW)assay after peroral administration; activity value ranges from (15.0-77.0). The following applies: po. Put shortly: as §1
Assay [8] deals with Mus musculus. Kind of assay: Effective dose by mouse phenyl-p-benzoquinone writhing (PQW)assay after peroral administration; activity value ranges from (2.6-10.7). The following applies: po. The method in brief:
as §1

The test system of assay [9] is Rattus norvegicus. Kind of assay: Decrease in paw volume by the effect of compound at a dose of 80 mg/kg. Put shortly:
as §2

Assay [10] concerns Mus musculus. Kind of assay: Effective dose by mouse phenyl-p-benzoquinone writhing (PQW)assay after peroral administration; highest dose was tested. The following applies: po. Put shortly: as §1
The subject of assay [11] is Mus musculus. The assay is described as follows: Effective dose by mouse phenyl-p-benzoquinone writhing (PQW)assay after peroral administration; activity value ranges from (4.8-25.4). The following applies: po. Put shortly: as §1
Assay [12] concerns Mus musculus. The assay is described as follows: Effective dose by mouse phenyl-p-benzoquinone writhing (PQW)assay after peroral administration; activity value ranges from (0.37-1.52). The following applies: po.
Assay [13] deals with Mus musculus. Kind of assay: Effective dose by mouse phenyl-p-benzoquinone writhing (PQW)assay after peroral administration; activity value ranges from (20.0-81.0). Particulars: po. Put shortly: as §1
For assay [14], the system named is Mus musculus. Kind of assay: Effective dose by mouse phenyl-p-benzoquinone writhing (PQW)assay after peroral administration; activity value ranges from (10.9-40.0). Particulars: po. Put shortly: as §1
Assay [15] deals with Mus musculus. Kind of assay: Effective dose by mouse phenyl-p-benzoquinone writhing (PQW)assay after peroral administration; activity value ranges from (1.2-4.5). The following applies: po.
Assay [16] deals with Rattus norvegicus. Kind of assay: Decrease in paw volume by the effect of compound at a dose of 30 mg/kg. The method in brief: as §2
Assay [17] relates to Rattus norvegicus. The assay is described as follows: Decrease in paw volume was evaluated at dose 30 mg/kg. Put shortly: as §2
Assay [18] concerns Mus musculus. The assay is described as follows: Effective dose by mouse phenyl-p-benzoquinone writhing (PQW)assay after peroral administration; 0.23-0.53. Particulars: po.
The subject of assay [19] is Mus musculus. Kind of assay: Effective dose by mouse phenyl-p-benzoquinone writhing (PQW)assay after peroral administration; activity value ranges from (28.6-55.9). The following applies: po. The method in brief: as §1
Assay [20] has as its system Rattus norvegicus. The assay is described as follows: Decrease in rat paw volume was evaluated at dose 100 mg/kg. Put shortly: as §2
The subject of assay [21] is Mus musculus. Kind of assay: Effective dose by mouse phenyl-p-benzoquinone writhing (PQW)assay after peroral administration; activity value ranges from (8.4-80.4). Particulars: po. The method in brief: as §1
Assay [22] deals with Rattus norvegicus. The assay is described as follows: Decrease in paw volume by the effect of compound at a dose of 25 mg/kg. The method in brief:
as §2

Assay [23] relates to Mus musculus. The assay is described as follows: Effective dose by mouse phenyl-p-benzoquinone writhing (PQW)assay after peroral administration; 6.8-17.7. Particulars: po.
Assay [24] has as its system Mus musculus. The assay is described as follows: Effective dose by mouse phenyl-p-benzoquinone writhing (PQW)assay after peroral administration; activity value ranges from (3.2-12.3). Particulars: po. Put shortly: as §1
For assay [25], the system named is Mus musculus. The assay is described as follows: Effective dose by mouse phenyl-p-benzoquinone writhing (PQW)assay after peroral administration; activity value ranges from (0.07-0.50). Particulars: po.

What is called ED50 is the dose that gives a 50% effect, or the effect in half of the subjects. `O=S(=O)(c1nc(-c2ccc(Cl)c(Cl)c2)c(-c2ccccc2)[nH]1)C(F)(F)C(F)F`: the ED50 in [1] came out at 6.5 mg/kg; in assay [2] it was 0.22 mg/kg.
In assay [3], `CSc1nc(-c2cccc(Cl)c2)c(-c2ccccc2)[nH]1` registered an ED50 of over 130 mg/kg. The Decrease in assay [4] is 43%.
Consider `[O-][S+](CC(F)(F)F)c1nc(-c2ccccc2)c(-c2ccccc2)[nH]1` (stereo not given), for which the ED50 in assay [5] amounted to 54 mg/kg; in assay [2] it was 75 mg/kg.
In the case of `CCCSc1nc(-c2ccc(OC)cc2)c(-c2ccc(OC)cc2)[nH]1`, the ED50 in assay [6] was 40 mg/kg.
Consider `COc1ccc(-c2nc([S+]([O-])CSC)[nH]c2-c2ccc(OC)cc2)cc1` (stereo not given), for which the values for the ED50 in [7] and in assay [2] were 34 mg/kg and 28 mg/kg, respectively.
On to `[O-][S+](CC(F)(F)F)c1nc(-c2ccc(Cl)cc2)c(-c2ccc(Cl)cc2)[nH]1` (stereo not given), for which the ED50 in assay [2] stood at 2.3 mg/kg; in [8], 5.3 mg/kg.
In the case of `COc1ccc(-c2nc(S(=O)(=O)CS(C)(=O)=O)[nH]c2-c2ccc(OC)cc2)cc1`, the ED50 in [3] is over 130 mg/kg. Besides, the Decrease in assay [9] is given as 43%.
In the case of `COc1ccc(-c2nc([S+]([O-])CC(C)=O)[nH]c2-c2ccc(OC)cc2)cc1` (stereo not given), the ED50 is 135 mg/kg in [10] and 35 mg/kg in [2].
As for `O=S(=O)(c1nc(-c2ccc(Cl)cc2)c(-c2ccc(Cl)cc2)[nH]1)C(F)(F)C(F)F`, the results for the ED50 in [11] and in [2] were 11 mg/kg and 0.18 mg/kg, respectively.
The compound `O=S(=O)(c1nc(-c2ccccc2)c(-c2ccccc2)[nH]1)C(F)(F)F` had an ED50 in assay [12] of 0.75 mg/kg.
As for `[O-][S+](c1nc(-c2ccc(F)cc2)c(-c2ccc(F)cc2)[nH]1)C(F)(F)F` (stereo not given), the ED50 in [13] came to 40 mg/kg; in [2], 0.06 mg/kg.
In [14], `O=S(=O)(c1nc(-c2cccc(Cl)c2)c(-c2cccc(Cl)c2)[nH]1)C(F)(F)C(F)F` registered an ED50 of 20.9 mg/kg.
Compound `O=S(=O)(c1nc(-c2ccc(Cl)cc2)c(-c2ccc(Cl)cc2)[nH]1)C(F)F` came in with an ED50 in [15] of 2.3 mg/kg.
Consider `COc1ccc(-c2nc([S+]([O-])C(C)C)[nH]c2-c2ccc(OC)cc2)cc1` (stereo not given), for which the ED50 in [3] was over 130 mg/kg. The compound further yielded a Decrease in assay [16] of 36%.
On to `COc1ccc(-c2nc(SCSC)[nH]c2-c2ccc(OC)cc2)cc1`, for which the ED50 in [3] was over 130 mg/kg. The compound further displayed a Decrease in assay [17] of 46%.
In assay [18], `COc1ccc2c(c1)c(CC(=O)O)c(C)n2C(=O)c1ccc(Cl)cc1` [INDOMETHACIN] registered an ED50 of 0.35 mg/kg.
In [19], `O=S(=O)(c1nc(-c2ccc(C(F)(F)F)cc2)c(-c2ccccc2)[nH]1)C(F)(F)C(F)F` returned an ED50 of 40 mg/kg.
Take `CSc1nc(-c2ccccc2)c(-c2ccccc2)[nH]1`: the ED50 in assay [3] was over 100 mg/kg. In assay [20], this compound displayed a Decrease of 20%.
With `COc1ccc(-c2nc(SC(C)C)[nH]c2-c2ccc(OC)cc2)cc1`, the Decrease in assay [17] is 38%.
In [21], `COc1ccc(-c2[nH]c(S(C)(=O)=O)nc2-c2ccccc2)cc1` showed an ED50 of 26 mg/kg. This compound also returned a Decrease in assay [22] of 33%.
As to `CCSc1nc(-c2ccc(OC)cc2)c(-c2ccc(OC)cc2)[nH]1`, the ED50 in [23] came out at 11 mg/kg; in assay [2] it was 5 mg/kg.
In turn, `O=S(=O)(c1nc(-c2ccc(Cl)cc2)c(-c2ccc(F)cc2)[nH]1)C(F)(F)C(F)F` displayed an ED50 in [24] of 6.3 mg/kg.
Consider `FC(F)C(F)(F)Sc1nc(-c2ccccc2)c(-c2ccccc2)[nH]1`, for which the ED50 in assay [10] was determined as 81 mg/kg; in assay [2] it was 1.2 mg/kg.
In the case of `O=S(=O)(c1nc(-c2ccc(F)cc2)c(-c2ccc(F)cc2)[nH]1)C(F)(F)F`, the 50% effective dose (ED50) in assay [25] stood at 0.19 mg/kg; in assay [2] it was 0.016 mg/kg.
